Published values gathered from unrelated publications.
Lines come from different studies, so protocols differ.
Target: Serine/threonine-protein kinase MAK (MAK, Homo sapiens, UniProt P20794)
Residues used in one study (P20794 1-623): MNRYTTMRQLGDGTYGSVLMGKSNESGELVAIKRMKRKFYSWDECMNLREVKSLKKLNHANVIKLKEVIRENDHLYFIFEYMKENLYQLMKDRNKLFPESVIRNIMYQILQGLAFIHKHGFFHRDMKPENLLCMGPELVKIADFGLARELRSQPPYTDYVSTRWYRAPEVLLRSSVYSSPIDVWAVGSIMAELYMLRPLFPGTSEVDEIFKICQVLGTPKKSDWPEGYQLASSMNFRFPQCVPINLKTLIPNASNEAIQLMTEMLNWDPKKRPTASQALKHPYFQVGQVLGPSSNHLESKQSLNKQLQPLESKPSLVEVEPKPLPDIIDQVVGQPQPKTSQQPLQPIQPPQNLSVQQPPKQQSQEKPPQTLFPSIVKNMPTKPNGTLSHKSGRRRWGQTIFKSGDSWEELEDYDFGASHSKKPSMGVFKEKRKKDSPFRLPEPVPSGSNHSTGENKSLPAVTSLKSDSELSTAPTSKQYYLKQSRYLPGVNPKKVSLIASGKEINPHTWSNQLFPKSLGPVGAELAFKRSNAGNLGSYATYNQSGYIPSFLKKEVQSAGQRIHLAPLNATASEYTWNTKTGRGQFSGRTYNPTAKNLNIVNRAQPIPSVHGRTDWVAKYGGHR

Structure (SMILES)	effect on	technique	concentration	remaining binding
Cc1cnc(Nc2ccc(C(=O)N3CCC(N4CCCC4)CC3)cc2)nc1-c1cc2ccccc2s1	binding	competition with immobilised ligand	1 µM	100%
C[C@@H](c1ccc(-n2cnc3c(N)ncnc32)cc1)N1CCc2nn(C)c(Cc3ccccc3)c2C1=O	binding	competition with immobilised ligand	0.1 µM	82%
O=C(NCC1CCOCC1)c1n[nH]cc1NC(=O)c1c(F)cccc1F	binding	competition with immobilised ligand	1 µM	56%
C[C@@H](c1cccc(C#N)c1)n1cc(Cl)cc(C(N)=O)c1=N	binding	competition with immobilised ligand	1 µM	94%
C=CC(=O)N1CCC(C(=O)NCC(=O)N2CCN(c3nc(-c4cnc(N)nc4C(F)F)nc(N4CCOCC4)n3)CC2)CC1	binding	competition with immobilised ligand	1 µM	100%
CS(=O)(=O)N1CCCC(NC(=O)[C@H](CCC2CCCCC2)NC(=O)c2ccc(CNC(=O)c3cnc4ccccn34)cc2)C1 (stereo partly shown)	cell-free assay	competition with immobilised ligand	0.1 µM	100%
CN(c1nccc(-c2cnn3ncccc23)n1)C1CC1	binding	–	1 µM	100%
COc1cnc(Nc2cccc(S(N)(=O)=O)c2)nc1N1CCN(c2ccccc2)CC1	binding	competition with immobilised ligand	1 µM	100%
CN(CCCC(F)(F)F)c1nccc(-c2cnn3ncccc23)n1	binding	–	1 µM	100%
O=C(NCCCN1CCOCC1)c1ccc(Nc2ncc(Cl)c(-c3ccc(Cl)s3)n2)cc1	binding	competition with immobilised ligand	1 µM	100%
Cn1nc(C(=O)NCc2ccc(C(=O)O)cc2)cc1-c1ccc2[nH]ccc2c1	cell-free assay	competition with immobilised ligand	0.1 µM	92%
O=C(c1ccc(Nc2ncc(Cl)c(-c3cc4ccccc4s3)n2)cc1)N1CCC(N2CCCC2)CC1	binding	competition with immobilised ligand	1 µM	100%
CNC(=O)[C@@H]1CC[C@@H](n2c(-c3ccc4cnccc4c3)nc3ccc(C(=O)NCc4cccc(C(N)=O)c4)cc32)C1	binding	competition with immobilised ligand	1 µM	80%
CN(C)c1nccc(-c2cnn3ncccc23)n1	binding	–	1 µM	100%
CO[C@H]1CC[C@H](CNc2ccc(S(=O)(=O)NC(=O)c3ccc(N4CCN(CC5=C(c6ccc(Cl)cc6)CC(C)(C)CC5)CC4)cc3Oc3cnc4[nH]ccc4c3)cc2[N+](=O)[O-])CC1	cell-free assay	competition with immobilised ligand	1 µM	90%
FC(F)(F)Oc1cccc(-c2cnc3ccc(-c4ccncc4)nn23)c1	cell-free assay	competition with immobilised ligand	5 µM	99%
N[C@H]1CCN(c2nccc(-c3cnn4ncccc34)n2)C1	binding	–	1 µM	78%
Nc1ncc2c(n1)-c1c([nH]c3ccc(C#CC4CC4)cc13)CCCC2	binding	competition with immobilised ligand	1 µM	100%
CCC(=O)N[C@H]1CC[C@@H](C(=O)N(C)c2ccc(-c3nc4ccccc4o3)cc2)C1	cell-free assay	competition with immobilised ligand	1 µM	85%
C[C@@H]1CCN(c2nccc(-c3cnn4ncccc34)n2)C1	binding	–	1 µM	97%
O=C1CCc2cc(Nc3cc(OC4CCOCC4)c([N+](=O)[O-])cc3Cl)ccc2N1	cell-free assay	competition with immobilised ligand	1 µM	100%
CC1CCCN1c1nccc(-c2cnn3ncccc23)n1 (stereo not shown)	binding	–	1 µM	100%
